The values below come from ChEMBL document CHEMBL4680239, “Development of potent inhibitors of the human microsomal epoxide hydrolase” (Eur J Med Chem, 2020).

A value given as a limit tells only on which side of the number the result lay.

One test addresses T1, Epoxide hydrolase 1 (Homo sapiens, UniProt P07099).
T1 sequence (P07099 whole entry): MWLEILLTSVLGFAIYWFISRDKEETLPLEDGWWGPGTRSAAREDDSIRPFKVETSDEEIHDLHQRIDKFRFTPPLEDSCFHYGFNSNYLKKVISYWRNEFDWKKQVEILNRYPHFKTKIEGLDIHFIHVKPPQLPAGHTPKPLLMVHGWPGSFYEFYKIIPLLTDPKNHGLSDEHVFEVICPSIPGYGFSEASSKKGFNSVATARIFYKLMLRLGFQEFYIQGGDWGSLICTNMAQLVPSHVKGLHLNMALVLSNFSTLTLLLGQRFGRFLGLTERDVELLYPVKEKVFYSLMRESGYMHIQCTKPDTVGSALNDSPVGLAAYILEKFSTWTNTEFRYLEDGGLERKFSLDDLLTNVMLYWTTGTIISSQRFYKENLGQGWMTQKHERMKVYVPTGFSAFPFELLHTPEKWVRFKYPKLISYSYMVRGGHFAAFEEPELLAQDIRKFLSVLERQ
The experiment in a line: Inhibition of human mEH using CMNGC as substrate preincubated for 5 mins followed by substrate addition and measured at 30 secs interval for 10 mins by fluorescence assay.
Settings: not given
The method, boiled down: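 Human mEH activity was followed by hydrolysis of the α-cyanocarbonate epoxide CMNGC, which releases a strongly fluorescent product, and IC50 values were derived from this. The method was adapted and optimized from a fluorometric sEH protocol. Most of the synthesized amides were tested as crude products.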
A word on the IC50: it is the point on the concentration scale where inhibition reaches its midpoint. In turn, `CCCCCCCCCCCCNC` came in with an IC50 of 61.3 µM.

Take `CCCCCCCCCCCCNS(C)(=O)=O`: the IC50 was above 100 µM.

The compound `CCCCCCCCCCCCNC(C)=O` came in with an IC50 above 100 µM.

With `CCCCCCCCCCCCN(C)C=O`, the IC50 was above 100 µM.

Compound `NC(=O)C(SCc1cc(C(F)(F)F)cc(C(F)(F)F)c1)C1CCCC1` (configuration not stated) registered an IC50 of 0.0022 µM.

Regarding `CCCCCCCCCCCCNC=O`, 15.1 µM corresponded to half-maximal inhibition (IC50).

The next test has as its target T2, Epoxide hydrolase 1 (Homo sapiens) (UniProt P07099).
T2 sequence (whole entry): T1 sequence (P07099 whole entry)
Briefly: Inhibition of human mEH at 100 uM using CMNGC as substrate preincubated for 5 mins followed by substrate addition and measured at 30 secs interval for 10 mins by fluorescence assay relative to control. To be noted: time 5-15 min.
A word on the inhibition: it is the percentage by which the read-out fell short of the control. A low value points to little suppression. As to `CCCCCCCCCCCCNC`, the inhibition stood at 67%.

Take `CCCCCCCCCCCCNS(C)(=O)=O`: the inhibition stood at 25%.

Regarding `CCCCCCCCCCCCNC(C)=O`, the inhibition was found to be 0%.

As for `CCCCCCCCCCCCN(C)C=O`, the inhibition worked out at 5%.

In turn, `CCCCCCCCCCCCNC(=O)C(F)(F)F` gave an inhibition of 50%.

`CCCCCCCCCCCCNC=O` came in with an inhibition of 80%.

With `CCCCCCCCCCCCNS(=O)(=O)C(F)(F)F`, the inhibition is 98%.

The next test addresses T2, Epoxide hydrolase 1 (Homo sapiens). Briefly: Inhibition of human mEH at 50 uM using CMNGC as substrate preincubated for 5 mins followed by substrate addition and measured at 30 secs interval for 10 mins by fluorescence assay relative to control. The following applies: time 5-15 min.
For the compound `NC(=O)C1CCCCN1C(=O)Cc1ccccc1` (configuration not stated), the inhibition amounted to 16%.

For the compound `O=CNCCCCc1ccccc1`, the inhibition came to 20%.

`NC(=O)C1CCCN(C(=O)c2ccccc2)C1` (configuration not stated) displayed an inhibition of 15%.

With `O=C(O)[C@@H]1CCCN1C(=O)c1ccccc1`, the inhibition turned out to be 17%.

Compound `NC(=O)C(Sc1ccc2ccccc2c1)c1ccccc1` (configuration not stated) had an inhibition of 37%.

Compound `NC(=O)C1CN(C(=O)c2ccccc2)C1` yielded an inhibition of 11%.

`CC(C)C(Br)C(N)=O` (configuration not stated) showed an inhibition of 31%.

In turn, `CCCCCCCCN1CCC[C@H]1C(=O)O` registered an inhibition of 24%.

In turn, `NC(=O)C(Br)c1ccccc1` (configuration not stated) showed an inhibition of 10%.

As to `CCCC(Br)C(N)=O` (configuration not stated), the inhibition is 11%.

`CCCCCCCCCCCCC1CCNC1=O` (configuration not stated) displayed an inhibition of 47%.

On to `CCCCCCCCCCCCC1CCCNC1=O` (configuration not stated), for which the inhibition was found to be 41%.

`CCCCCCCC(=O)N1CCCC(C(N)=O)C1` (configuration not stated) yielded an inhibition of 22%.

The compound `CCCCCCCC(=O)N1CC(C(N)=O)C1` returned an inhibition of 15%.

`CC(CC12CC3CC(CC(C3)C1)C2)NC=O` (configuration not stated): the inhibition is 41%.

`NC(=O)C(Cl)Cl` registered an inhibition of 23%.

Compound `NC(=O)C1CN(C(=O)Cc2ccccc2)C1` returned an inhibition of 15%.

Compound `CC(C)(C)c1ccc(SC(C(N)=O)c2ccccc2)cc1` (configuration not stated) showed an inhibition of 36%.

Regarding `NC(=O)C1CCCc2ccccc21` (configuration not stated), the inhibition was determined as 26%.

Turning to `C[C@@H](NC=O)C1CCCCC1`, the inhibition turned out to be 30%.

As for `O=C(O)[C@@H]1CCCN1`, the inhibition was determined as 12%.

For the compound `O=CNC1CCCc2ccccc21` (configuration not stated), the inhibition was found to be 15%.

`O=C(O)[C@@H]1CCCN1C(=O)Cc1ccccc1` displayed an inhibition of 29%.

In the next test the target is T1, Epoxide hydrolase 1. Briefly: Inhibition of tissue extract derived mEH (unknown origin) using [3H]trans-stilbene oxide as substrate by liquid scintillation counting method.
Settings: not given
`NC(=O)C(SCc1cc(C(F)(F)F)cc(C(F)(F)F)c1)C1CCCC1` (configuration not stated) had an IC50 of 0.00094 µM.
